{
  "source": "paper PMC2889768",
  "about": "(Diabetes, 2010)",
  "key": {"NCX1.1": {"biological_target": "NCX1.1 (Homo sapiens, UniProt P32418)", "test": "excised inside-out patch-clamp, recombinant forward-mode", "format": "biochemical"}, "NCX1.3": {"biological_target": "NCX1.3 (Homo sapiens, UniProt P32418)", "test": "excised inside-out patch-clamp, recombinant forward-mode", "format": "biochemical", "outline": "(§1)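 Excised inside-out patches at 22 ± 1°C from tsA201 cells 24–72 h after calcium-phosphate cotransfection with human NCX1 splice-variant cDNA plus GFP. Patch held at 0 mV. Forward-mode current elicited by raising Ca2+c […]. Peak is the maximal current after activation, late current is at 1 min, total current is the AUC. Concentration-response fitted with the Hill equation. DMSO 0.1% final.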"}, "NCX1.7": {"biological_target": "NCX1.7 (Homo sapiens, UniProt P32418)", "test": "excised inside-out patch-clamp, recombinant forward-mode", "format": "biochemical", "outline": "as §1"}, "NCX1.11": {"biological_target": "NCX1.11 (Homo sapiens, UniProt P32418, INS637ALLLNEL)", "test": "excised inside-out patch-clamp, recombinant forward-mode", "format": "biochemical", "details": "5 μmol/l; n = 8", "outline": "as §1"}, "NCX1.4": {"biological_target": "NCX1.4 (Rattus norvegicus, UniProt Q01728)", "test": "excised inside-out patch-clamp, recombinant forward-mode", "format": "biochemical", "details": "5 μmol/l; exon B replaced with A in rat NCX1.3"}, "[1]": {"tested_on": "β-cell L-type calcium channels", "format": "cell-based, mouse", "details": "1 μmol/l; n = 7"}, "[2]": {"tested_on": "β-cell L-type calcium channels", "format": "cell-based, human", "details": "1 μmol/l"}, "mouse islets [3]": {"tested_on": "mouse islets", "test": "Fura-2 calcium imaging of mouse islets", "format": "cell-based"}, "mouse β-cells": {"tested_on": "mouse β-cells", "test": "membrane capacitance, depolarization-induced exocytosis in mouse β-cells", "format": "cell-based", "details": "1 μmol/l; train of 10 depolarizations; n = 6; control 36.04 ± 4.87", "outline": "(§2)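 Islets dispersed 2 h post-isolation with 0.0025% trypsin in Ca2+-free buffer and plated on poly-D-lysine coverslips. Mouse cells cultured in medium 199, human cells in DMEM, both with 5.6 mmol/l glucose. Cells exposed to 1 μmol/l test compound for at least 5 min. Exocytosis elicited by 10 × 500-ms depolarisations (1 Hz) from −70 to 0 mV. Total is the summed capacitance increase, normalised as fF/pF. β- and α-cells identified post hoc by insulin or glucagon immunostaining.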"}, "human β-cells": {"tested_on": "human β-cells", "test": "membrane capacitance, depolarization-induced exocytosis in human β-cells", "format": "cell-based", "details": "1 μmol/l; train of 10 depolarizations; n = 4; control 13.01 ± 5.64", "outline": "as §2"}, "mouse α-cells": {"tested_on": "mouse α-cells", "test": "membrane capacitance, depolarization-induced exocytosis in mouse α-cells", "format": "cell-based", "details": "1 μmol/l", "outline": "as §2"}, "β-cells": {"tested_on": "β-cells", "test": "membrane capacitance, calcium infusion experiments", "format": "cell-based", "details": "1 μmol/l; infusion of 200 nmol/l free Ca2+", "outline": "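Whole-cell capacitance in dispersed islet cells with pipette Ca2+ buffered to 200 nmol/l free with EGTA, so Ca2+ is infused directly. Recorded with or without 1 μmol/l test compound, applied for at least 5 min. β-cells identified post hoc by insulin immunostaining.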"}, "mouse islets [4]": {"tested_on": "mouse islets", "test": "glucose-stimulated insulin secretion, mouse islet perifusion", "format": "cell-based", "details": "1 μmol/l", "outline": "(§3)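 Islets (BALB/c mouse, or human from three donors) preincubated 2 h at 37°C in low-glucose KRB (2.8 mmol/l glucose, 24 NaHCO3, 0.5% BSA, pH 7.4) ± 1 μmol/l test compound, with a solution change at 1 h. Groups of 25 islets perifused at 0.25 ml/min and 37°C: 10 min at 2.8 mmol/l, then 40 min at 11.1 mmol/l glucose. Fractions every 2 min; insulin by ELISA, as ng/ml per 25 islets or 11.1/2.8 fold change.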"}, "human islets": {"tested_on": "human islets", "test": "glucose-stimulated insulin secretion, human islet perifusion", "format": "cell-based", "details": "1 μmol/l", "outline": "as §3"}, "[5]": {"test": "intraperitoneal glucose tolerance tests in mice", "format": "in vivo", "details": "preliminary, data not shown"}, "[6]": {"tested_on": "cardiac L-type calcium channel", "details": "read-out: IC50s, cardiac L-type calcium channel; cited from earlier work"}},
  "note": "Where two headings read alike, the source gives them in different places.",
  "data": [
    {"smiles": "N=C(N)SCCc1ccc(OCc2ccc([N+](=O)[O-])cc2)cc1", "note": "[KB-R7943]", "values": [
      {"measurement": "inhibition of total FM NCX1.1 activity", "setting": "NCX1.1; 5 μmol/l", "result": "failed to inhibit"},
      {"measurement": "IC50", "setting": "NCX1.1; read-out: IC50, inhibition of total FM NCX1.1 activity, cardiac splice variant, total current (AUC), tsA201 cells", "result": 43, "unit": "µM"},
      {"measurement": "inhibition of recombinant β-cell NCX1.3 FM current", "setting": "NCX1.3; 1 μmol/l", "result": "~25", "unit": "%"},
      {"measurement": "reduction in total FM NCX1.3 activity", "setting": "NCX1.3; 5 μmol/l, n = 10", "result": "69.45 ± 3.12", "unit": "%"},
      {"measurement": "IC50", "setting": "NCX1.3; read-out: IC50, FM late current NCX1.3, late current, 1 min postactivation", "result": "2.15 ± 0.26", "unit": "µM"},
      {"measurement": "IC50", "setting": "NCX1.3; read-out: IC50, FM peak current NCX1.3, peak current", "result": "5.59 ± 0.28", "unit": "µM"},
      {"measurement": "inhibition of recombinant β-cell NCX1.7 FM current", "setting": "NCX1.7; 1 μmol/l", "result": "~25", "unit": "%"},
      {"measurement": "reduction in total FM NCX1.7 activity", "setting": "NCX1.7; 5 μmol/l, n = 10", "result": "65.57 ± 3.20", "unit": "%"},
      {"measurement": "IC50", "setting": "NCX1.7; read-out: IC50, FM late current NCX1.7, late current, 1 min postactivation", "result": "1.72 ± 0.09", "unit": "µM"},
      {"measurement": "IC50", "setting": "NCX1.7; read-out: IC50, FM peak current NCX1.7, peak current", "result": "4.71 ± 0.15", "unit": "µM"},
      {"measurement": "reduction in total current, FM NCX1.11", "setting": "NCX1.11", "result": "64.3 ± 2.92", "unit": "%"},
      {"measurement": "FM KB-R7943 sensitivity of NCX1.4", "setting": "NCX1.4", "result": "dramatically decreased FM KB-R7943 sensitivity"},
      {"measurement": "reduction in total Ba2+ current, mouse β-cells", "setting": "[1]", "result": "32.66 ± 3.74", "unit": "%"},
      {"measurement": "reduction in total Ba2+ current, human β-cells", "setting": "[2]", "result": "29.54 ± 3.18", "unit": "%"},
      {"measurement": "rate of calcium clearance after removal of the tolbutamide/KCl challenge", "setting": "mouse islets [3]; 1 μmol/l", "result": "significantly slowed"},
      {"measurement": "increase in Ca2+c when added concurrently with tolbutamide", "setting": "mouse islets [3]; 1 μmol/l KB-R7943 + 20 μmol/l tolbutamide, 2.8 mmol/l glucose, n = 9", "result": "19.95 ± 6.92", "unit": "%"},
      {"measurement": "effect on Ca2+c levels when applied alone", "setting": "mouse islets [3]; 1 μmol/l, 2.8 mmol/l glucose", "result": "failed to significantly increase"},
      {"measurement": "increase to the peak Ca2+c response", "setting": "mouse islets [3]; 1 μmol/l, 11.1 mmol/l glucose challenge", "result": "83.44 ± 18.27", "unit": "%"},
      {"measurement": "increase of average Ca2+c (AUC)", "setting": "mouse islets [3]; 1 μmol/l, 11.1 mmol/l glucose challenge, n = 9", "result": "79.98 ± 8.73", "unit": "%"},
      {"measurement": "effect on Ca2+c levels in the presence of KCl", "setting": "mouse islets [3]; 1 μmol/l, 15 mmol/l KCl", "result": "significantly increases"},
      {"measurement": "change in total capacitance, mouse β-cells", "setting": "mouse β-cells", "result": "118.22 ± 33.48", "unit": "fF/pF"},
      {"measurement": "total change in capacitance, human β-cells", "setting": "human β-cells", "result": "100.20 ± 28.82", "unit": "fF/pF"},
      {"measurement": "depolarization-induced capacitance response, mouse α-cells", "setting": "mouse α-cells", "result": "did not significantly alter"},
      {"measurement": "rate at which the capacitance increased, presence vs absence of KB-R7943", "setting": "β-cells", "result": "not significantly different"},
      {"measurement": "insulin secretion, mouse islets", "setting": "mouse islets [4]; 2.8 mmol/l glucose", "result": "without effect"},
      {"measurement": "first- and second-phase insulin secretion, mouse islets", "setting": "mouse islets [4]; 11.1 mmol/l glucose", "result": "significantly enhanced"},
      {"measurement": "insulin secretion, human islets", "setting": "human islets; 2.8 mmol/l glucose", "result": "without effect"},
      {"measurement": "first- and second-phase insulin secretion, human islets", "setting": "human islets; 11.1 mmol/l glucose", "result": "significantly enhanced"},
      {"measurement": "blood glucose in intraperitoneal glucose tolerance test", "setting": "[5]", "result": "only showed a trend toward KB-R7943 lowering blood glucose"},
      {"measurement": "IC50", "setting": "[6]", "result": "3 to 7", "unit": "µM"}
    ]},
    {"smiles": "CCCCNC(=O)NS(=O)(=O)c1ccc(C)cc1", "note": "[tolbutamide, Tolbutamide]", "values": [
      {"measurement": "increase in the 340/380 nm ratio (Ca2+c)", "setting": "mouse islets [3]; 20 μmol/l tolbutamide, 2.8 mmol/l glucose, n = 9", "result": "0.45 ± 0.04"},
      {"measurement": "decrease of elevation in Ca2+c upon a second tolbutamide challenge", "setting": "mouse islets [3]; 20 μmol/l tolbutamide, 2.8 mmol/l glucose, n = 11", "result": "21.87 ± 4.58", "unit": "%"}
    ]}
  ]
}
